# Source: PubChem BioAssay
# SIAE inh: inhibitors of human sialic acid acetylesterase SIAE; Q9HAT2; SIAE FP-Rh probe binding, fluorescence polarization; inhibition, % at 9.66 µM; actives 0.69% (n = 370,000);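 active means inhibition above a cutoff: mean of compounds within the control limits plus 3 SD of those, cut at about 17% in these data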;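 further: 0% = plate median of compound wells and 100% = probe without SIAE protein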
# Target sequence (Q9HAT2 whole entry, looked up): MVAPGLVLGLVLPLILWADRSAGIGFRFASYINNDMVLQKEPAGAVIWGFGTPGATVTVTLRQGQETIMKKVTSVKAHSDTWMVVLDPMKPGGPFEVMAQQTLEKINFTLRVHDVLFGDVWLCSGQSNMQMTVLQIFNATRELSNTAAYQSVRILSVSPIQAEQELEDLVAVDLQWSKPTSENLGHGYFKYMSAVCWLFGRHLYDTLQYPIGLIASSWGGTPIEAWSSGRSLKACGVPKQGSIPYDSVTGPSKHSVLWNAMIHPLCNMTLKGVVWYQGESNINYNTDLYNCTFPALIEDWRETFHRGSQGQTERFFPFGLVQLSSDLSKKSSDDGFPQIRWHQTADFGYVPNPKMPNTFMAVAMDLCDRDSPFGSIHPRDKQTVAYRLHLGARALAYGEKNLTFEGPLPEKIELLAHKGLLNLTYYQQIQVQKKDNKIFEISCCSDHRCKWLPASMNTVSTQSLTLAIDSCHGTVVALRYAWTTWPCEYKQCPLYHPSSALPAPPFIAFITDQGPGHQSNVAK
# TCR-CD3 inh: blocks the human TCR-CD3 interaction; TAMRA-labeled TCR probe fluorescence, biochemical; inhibition, % at 9.4 µM; actives 0.37% (n = 360,000); AID 651800; in the data active means inhibition above about 19%;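 further: recombinant mutant TCR 2C K166C tagged with TAMRA read by polarization; 0% = receptor in buffer alone and 100% = receptor with positive control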
# pPAFAH FP inh: pPAFAH (human) enzyme inhibition | recombinant pPAFAH, FP-rhodamine probe fluorescence polarization | AID 463082 | inhibition, % at 3.39 µM | actives 1.5% (n = 330,000) | Q13093;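 active means inhibition above the mean inhibition across the screen plus 3 SD, cut at about 25% in these data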;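 further: inhibitors block binding of the rhodamine activity-based probe so polarization drops; 0% = enzyme with DMSO and 100% = wells lacking pPAFAH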
# HTRA1 inh: inhibitors of human serine peptidase HTRA1. Q92743. recombinant HTRA1, FP-rhodamine activity-based probe, fluorescence polarization. inhibition, % at 5.96 µM. actives 0.5% (n = 340,000); in the data active means inhibition above about 36%;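 further: 0% = enzyme with DMSO and 100% = wells lacking enzyme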
# mABHD4 FP: inhibitors of mouse ABHD4; inhibition, % at 8.92 µM; actives 0.54% (n = 370,000); Q8VD66; purified mABHD4, FP-Rh probe fluorescence polarization;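 active means inhibition exceeding the mean over every tested compound plus 3 SD, cut at about 30% in these data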;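 further: 0% = plate median of compound wells and 100% = S159A mutant with DMSO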
#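 system = mouse ABHD4 enzyme, wild type | medium = HEPES pH 7.0, NaCl, Pluronic buffer | also added = FP-Rh probe | incubation = Enzyme–compound pre-incubation 45 min, then probe 60 min, both 25 °C | technique = fluorescence polarization, excitation 525 nm, emission 598 nm, BODIPY TMR filters | controls = S159A mutant high control, sample median low control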
# SIAE inh conf: confirmation of human SIAE inhibitors; shares compounds with SIAE inh; inhibition, % at 9.66 µM; actives 13% (n = 2,300); SIAE FP-Rh activity-based probe, fluorescence polarization;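 active means mean inhibition of the replicates above the hit cutoff set in the primary screen, cut at about 17% in these data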;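 further: 0% = SIAE with DMSO and probe and 100% = probe without SIAE; inhibitors lower polarization as more probe stays unbound to SIAE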
# An asterisk follows results filed as active; / = no result shown. In the library only some 2.3% were active in any assay of this set; here they are far more common.
SMILES,SIAE inh,TCR-CD3 inh,pPAFAH FP inh,HTRA1 inh,mABHD4 FP,SIAE inh conf
Cn1c(CN2CCN(C(=O)COc3ccccc3)CC2)nc2cc([N+](=O)[O-])ccc21,151*,2,5,-2,-1,-2
CO[C@H]([C@H](C)/C=C/N(C)C=O)[C@@H](C)C(=O)CC[C@H](C)[C@H](O)[C@H](C)[C@H]1OC(=O)/C=C/C(C)=C/[C@H](O)[C@H](OC)C[C@@H]2C=CC[C@@H](C[C@H](OC)[C@@H](CO)[C@@H](OC)C[C@@H](OC)[C@@H]1C)O2,0,/,/,/,-1,/
COC(=O)C1=C(c2cccc(C#N)c2)C[C@@H]2CC[C@H]1N2C(=O)N1CCC(O)CC1,0,2,-2,-1,2,/
Cc1cc(N=Nc2ccccc2C)ccc1N,32*,-1,17,12,4,1
C(#CCN1CCCCC1)COCc1ccccc1,21*,7,5,9,-6,1
N#CCC[C@H]1CC[C@]2(CCCN(Cc3ccccn3)C2)O1,4,/,/,/,4,/
Cc1ccc(/C=C2\C(=O)NC(=S)N(c3ccc(F)cc3)C2=O)o1,8,-6,/,5,10,/
CCOC(=O)[C@@]1(C#N)[C@@H]2C=CC(C(N)=O)=CN2[C@@H](C(N)=O)[C@@H]1c1cccc(Cl)c1,21*,3,9,2,10,0
NP(=O)(OCC(F)(F)F)Oc1ccc(Cl)cc1 (stereo not drawn),20*,2,2,5,3,12
CC(=O)N1c2ccccc2C(c2ccccc2)=NCC1C(=O)NCc1ccccc1 (stereo not drawn),0,/,/,/,1,/
Cc1cccc(OCC(=O)N2CCN(Cc3ccc([N+](=O)[O-])cc3)CC2)c1,0,-5,0,-2,5,/
CCCC[N+]12CCC(CC1)C(=C(c1ccccc1)c1ccccc1)C2,1,-5,2,3,-10,/
CCN[C@@H](C)Cc1cccc(C(F)(F)F)c1,19*,4,4,2,5,3
